These results are taken from ChEMBL document CHEMBL1671663, “In vivo characterization of the peptide deformylase inhibitor LBM415 in murine infection models” (Antimicrob Agents Chemother, 2009).

Common to all, as to assay type: functional
In assay [1] the test system is Staphylococcus aureus. Description: Antimicrobial activity against methicillin-susceptible Staphylococcus aureus ATCC 49951 by broth microdilution method. The gist of the method:
(§1)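 MICs determined by broth microdilution following CLSI guidelines. Inocula came from overnight Mueller-Hinton broth (ATCC 49951, NB01021) or overnight Trypticase soy agar culture (ATCC 6301). ATCC 6303 and ATCC 700677 came from a 5-h log culture in Todd-Hewitt broth–30% horse serum.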

Assay [2] deals with Staphylococcus aureus. Description: Antimicrobial activity against methicillin-resistant Staphylococcus aureus NB01021 by broth microdilution method. The method, boiled down: as §1
In general terms: Dilution methods test growth across graded concentrations, often in twofold steps.

Assay [3] has as its system Streptococcus pneumoniae. Description: Antimicrobial activity against Streptococcus pneumoniae ATCC 6301 by broth microdilution method. The method, boiled down: as §1
Assay [4] has as its system Streptococcus pneumoniae. The experiment in a line: Antimicrobial activity against Streptococcus pneumoniae ATCC 6303 infected in po dosed BALB/c mouse pneumonia model assessed as complete eradication of bacteria administered twice daily 3 days starting 16 hrs post infection. The settings on record: Streptococcus pneumoniae, ATCC 6303, po. The method, boiled down: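 Anesthetized (ketamine/xylazine) female BALB/c mice (19 to 22 g) inoculated intranasally with 50 µl log-phase culture (1.4 × 10^5 CFU/mouse). Oral treatment, six mice per group, at 16, 27, 40, 51, 64 and 75 h postinfection; vehicle controls. Lungs harvested one day after last dose, homogenized, plated; log10 CFU/lung. Deaths assigned 9 log10 CFU/lung; Kruskal-Wallis with Dunn's test versus control.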

Assay [5] relates to Streptococcus pneumoniae. Description: Antimicrobial activity against multiple drug-resistant Streptococcus pneumoniae ATCC 700677 by broth microdilution method. The gist of the method: as §1
Assay [6] relates to Streptococcus pneumoniae. Description: Antimicrobial activity against Streptococcus pneumoniae ATCC 6303 by broth microdilution method. The gist of the method:
as §1

Assay [7] concerns Staphylococcus aureus. The experiment in a line: Antimicrobial activity against methicillin-susceptible Staphylococcus aureus ATCC 13709 by broth microdilution method. The gist of the method: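 MIC by broth microdilution following CLSI guidelines.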
Assay [8] deals with Staphylococcus aureus. Description: Antimicrobial activity against methicillin-resistant Staphylococcus aureus NB01021 infected in sc dosed BALB/c mouse administered 0, 4, 23 hrs post infection. The method, boiled down: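 Female BALB/c mice (19–23 g) infected intraperitoneally with MRSA NB01021 in 5% hog gastric mucin, 2.1 × 10^7 to 2.8 × 10^7 CFU/mouse (0.3 ml), 10–100× minimal lethal dose. Three dose levels, groups of 5–6; vehicle controls. Treatment 0, 4 and 23 h post-infection. Observed 8 days; ED50 with 95% CI by probit analysis of day-8 survival.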

Assay [9] deals with Streptococcus pneumoniae. Description: Antimicrobial activity against multiple drug resistant Streptococcus pneumoniae ATCC 700677 infected in po dosed BALB/c mouse administered twice daily for 3 days. The settings on record: ATCC 700677, po, 72 h. The method, boiled down: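 Female BALB/c mice (19–23 g) infected intraperitoneally with ATCC 700677 from a 5-h Todd-Hewitt–30% horse serum log culture, suspended in 5% hog mucin, 1.5 × 10^7 to 2 × 10^7 CFU/mouse. Groups of 5–6, typically three dose levels; vehicle controls. Dosed 1, 5, 17, 27, 42, 51 h post-infection. ED50 from day-8 survival by probit analysis, with 95% CI.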

Assay [10] has as its system Staphylococcus aureus. The experiment in a line: Antimicrobial activity against methicillin susceptible Staphylococcus aureus ATCC 49951 infected in sc dosed NMRI mouse treated 1 and 5 hrs post infection. The settings on record: ATCC 49951, sc. The gist of the method: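 Intraperitoneal infection (0.3 ml/mouse, 10 to 100 times minimal lethal dose) with inoculum in 0.86% NaCl; ATCC 49951 grown overnight in Mueller-Hinton broth (1.7 × 10^7 to 2.2 × 10^7 CFU/mouse), ATCC 13709 in tryptic soy broth (7.3 × 10^7 to 2 × 10^8 CFU/mouse). Groups of 5 to 6 mice, typically three doses, treated 1 and 5 h postinfection; vehicle controls. ED50 by probit analysis of day-8 survival.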

Assay [11] relates to Staphylococcus aureus. The experiment in a line: Antimicrobial activity against methicillin susceptible Staphylococcus aureus ATCC 13709 infected in sc dosed NMRI mouse treated 1 and 5 hrs post infection. Particulars: ATCC 13709, sc. The method, boiled down:
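Systemic infection: ATCC 13709 grown overnight in tryptic soy broth and suspended in 0.86% NaCl. Given intraperitoneally at 7.3 × 10^7 to 2 × 10^8 CFU/mouse, 10–100× the minimal lethal dose, 0.3 ml/mouse. Groups of 5–6 mice, typically three dose levels; controls got vehicle. Dosed 1 and 5 h post-infection. Survival followed 8 days; ED50 (protection of 50%) with 95% CI by probit analysis of day-8 survival.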

In brackets after ≈: the same amount, converted by molar mass.

`COc1c(N2C[C@@H]3CCCN[C@@H]3C2)c(F)cc2c(=O)c(C(=O)O)cn(C3CC3)c12` [MOXIFLOXACIN]: the minimum inhibitory concentration (MIC) (as a rule, the lowest concentration that inhibits growth of the organism) in the assay on Staphylococcus aureus [1] is 0.06 µg/mL (≈ 0.149 µM); with Staphylococcus aureus [2], 1 µg/mL (≈ 2.49 µM); in the assay with Streptococcus pneumoniae [3], 0.5 µg/mL (≈ 1.25 µM); in the assay with Streptococcus pneumoniae [5], at most 0.06 µg/mL; with Streptococcus pneumoniae [6], 0.5 µg/mL (≈ 1.25 µM); against Staphylococcus aureus [7], at most 0.03 µg/mL. Also, in the assay with Streptococcus pneumoniae [4], the median effective dose (ED50) (commonly the dose at which the effect has come halfway, by size or by number of responders) was found to be 14.3 mg/kg.

Consider `CC1(C)S[C@@H]2[C@H](NC(=O)Cc3ccccc3)C(=O)N2[C@H]1C(=O)O` [PENICILLIN G], for which the minimum inhibitory concentration (MIC) against Staphylococcus aureus [1] was at most 0.125 µg/mL; against Staphylococcus aureus [2], 64 µg/mL (≈ 191 µM); against Streptococcus pneumoniae [3], 0.03 µg/mL (≈ 0.0897 µM); in the assay on Streptococcus pneumoniae [5], 32 µg/mL (≈ 95.7 µM); against Streptococcus pneumoniae [6] it was 0.06 µg/mL (≈ 0.179 µM); against Staphylococcus aureus [7] it was at most 0.125 µg/mL. In the assay with Staphylococcus aureus [8], this compound came in with an ED50 of over 135 mg/kg.

In turn, `CC1(C)S[C@@H]2[C@H](NC(=O)COc3ccccc3)C(=O)N2[C@H]1C(=O)O` [PENICILLIN V] gave a 50% effective dose (ED50) in the assay with Streptococcus pneumoniae [9] of over 60 mg/kg.

For `CC[C@H]1OC(=O)[C@H](C)C(=O)[C@H](C)[C@@H](O[C@@H]2O[C@H](C)C[C@H](N(C)C)[C@H]2O)[C@](C)(OC)C[C@@H](C)C(=O)[C@H](C)[C@H]2N(CCCCn3cnc(-c4cccnc4)c3)C(=O)O[C@]12C` [TELITHROMYCIN], the minimal inhibitory concentration (MIC) was 0.25 µg/mL (≈ 0.308 µM) against Staphylococcus aureus [1]; over 64 µg/mL against Staphylococcus aureus [2]; at most 0.125 µg/mL with Streptococcus pneumoniae [3]; at most 0.25 µg/mL against Streptococcus pneumoniae [5]; at most 0.125 µg/mL in the assay with Streptococcus pneumoniae [6]; at most 0.125 µg/mL with Staphylococcus aureus [7]. In the assay on Streptococcus pneumoniae [9], this compound gave a 50% effective dose (ED50) of 13.2 mg/kg.

On to `CN[C@H](CC(C)C)C(=O)N[C@H]1C(=O)N[C@@H](CC(N)=O)C(=O)N[C@H]2C(=O)N[C@H]3C(=O)N[C@H](C(=O)N[C@H](C(=O)O)c4cc(O)cc(O)c4-c4cc3ccc4O)[C@H](O)c3ccc(c(Cl)c3)Oc3cc2cc(c3O[C@@H]2O[C@H](CO)[C@@H](O)[C@H](O)[C@H]2O[C@H]2C[C@](C)(N)[C@H](O)[C@H](C)O2)Oc2ccc(cc2Cl)[C@H]1O` [VANCOMYCIN], for which the ED50 in the assay on Staphylococcus aureus [10] stood at 1.5 mg/kg; with Staphylococcus aureus [11] it was 2.8 mg/kg; in the assay with Staphylococcus aureus [8], 2.5 mg/kg. Also, the figures for the MIC in the assay with Streptococcus pneumoniae [3], with Streptococcus pneumoniae [5] and against Streptococcus pneumoniae [6] were 0.5 µg/mL (≈ 0.345 µM), at most 0.125 µg/mL and 0.5 µg/mL (≈ 0.345 µM), respectively.
